Reference: article PMC2784041 (Environmental Microbiology, 2009)
Where two headings read alike, the source gives them in different places.

Tests used:
Assay in all cases: spectrophotometric ring-cleavage assay, non-linear Michaelis-Menten fit
EXDO-Dbt_s207 = format: biochemical; conditions: read-out: Km (μM) ^b, partially purified enzyme
EXDO-K2_s162 = format: biochemical; conditions: read-out: Km (μM) ^b; 50 mM K/Na-phosphate pH 8.0, air-saturated; partially purified enzyme
Summary of the method: (§1)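 Enzyme came from E. coli EPI300-T1R fosmid clones grown at 37°C in LB with 0.01% L-arabinose and 25 μg ml−1 chloramphenicol, harvested in late exponential phase. Extracts were partially purified by anion exchange chromatography. Ring-cleavage product was followed spectrophotometrically in 50 mM air-saturated K/Na-phosphate pH 8.0 (catechol ε375, 3-methylcatechol ε388, 2,3-dihydroxybiphenyl ε434). Km was obtained from initial velocities over 1–100 μM substrate by non-linear Michaelis–Menten regression.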

EXDO-K2_s3 = format: biochemical; conditions: read-out: Km (μM) ^b; 50 mM K/Na-phosphate pH 8.0, air-saturated; partially purified enzyme
Summary of the method: as §1

EXDO-D_s4 = format: biochemical, uncultured bacterium; conditions: read-out: Km (μM) ^b; 50 mM K/Na-phosphate pH 8.0, air-saturated; partially purified enzyme
Summary of the method: as §1

EXDO-D_s45 = format: biochemical, uncultured bacterium; conditions: read-out: Km (μM) ^b; 50 mM K/Na-phosphate pH 8.0, air-saturated; partially purified enzyme
Summary of the method: as §1

EXDO-K2_s129 = format: biochemical; conditions: read-out: Km (μM) ^b; 50 mM K/Na-phosphate pH 8.0, air-saturated; partially purified enzyme
Summary of the method: as §1

EXDO-K2_s7 = format: biochemical; conditions: read-out: Km (μM) ^b; 50 mM K/Na-phosphate pH 8.0, air-saturated; partially purified enzyme
Summary of the method: as §1

EXDO-D_s151 = format: biochemical, uncultured bacterium; conditions: read-out: Km (μM) ^b; 50 mM K/Na-phosphate pH 8.0, air-saturated; partially purified enzyme
Summary of the method: as §1

[1] = 50 mM K/Na-phosphate pH 8.0, air-saturated

## Oc1ccc2ccccc2c1O [1,2-dihydroxynaphthalene]
EXDO-Dbt_s207; 50 mM acetic acid/NaOH pH 5.5, air-saturated
  Km: 11.6 ± 1.4 µM

## Oc1cccc(-c2ccccc2)c1O [2,3-dihydroxybiphenyl]
EXDO-K2_s162
  Km: 1 ± 0.1 µM
EXDO-K2_s3
  Km: 2.1 ± 0.2 µM
EXDO-D_s4
  Km: 3.7 ± 0.6 µM
EXDO-D_s45
  Km: 0.61 ± 0.08 µM
EXDO-K2_s129
  Km: 2.1 ± 0.2 µM
EXDO-Dbt_s207; [1]
  Km: 4.2 ± 0.7 µM
EXDO-K2_s7
  Km: 0.84 ± 0.08 µM

## Cc1cccc(O)c1O [3-methylcatechol]
EXDO-K2_s162
  Km: 4.3 ± 0.7 µM
EXDO-D_s151
  Km: 3.5 ± 1.5 µM
EXDO-K2_s3
  Km: 4.5 ± 0.6 µM
EXDO-D_s4
  Km: 1.8 ± 0.3 µM
EXDO-D_s45
  Km: 0.27 ± 0.1 µM
EXDO-K2_s129
  Km: 9.3 ± 1.1 µM
EXDO-Dbt_s207; [1]
  Km: 13.6 ± 1.9 µM
EXDO-K2_s7
  Km: 4.6 ± 0.4 µM

## Oc1ccccc1O [catechol]
EXDO-D_s151
  Km: 1.1 ± 0.2 µM
EXDO-D_s4
  Km: 1.4 ± 0.2 µM
EXDO-D_s45
  Km: 0.27 ± 0.03 µM
EXDO-Dbt_s207; [1]
  Km: 35 ± 5 µM
